For data set [1], the target named is T1, hEPOR-Fc construct (EPOR extracellular domain-IgFc) (Homo sapiens, UniProt P19235).
T1 sequence (P19235 25-250 limits assumed): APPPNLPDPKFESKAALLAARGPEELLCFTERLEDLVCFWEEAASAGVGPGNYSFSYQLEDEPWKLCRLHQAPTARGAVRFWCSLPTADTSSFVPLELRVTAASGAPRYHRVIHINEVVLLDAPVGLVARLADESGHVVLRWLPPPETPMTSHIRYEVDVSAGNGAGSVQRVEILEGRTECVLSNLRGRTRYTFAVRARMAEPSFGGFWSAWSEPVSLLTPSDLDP
The data set is described as follows: Surface plasmon resonance. It counts as binding. The following applies: Biacore. For orientation: Surface plasmon resonance follows binding to a sensor surface in real time, without labels.

For the next data set, the system named is EPOR (UT7epo cells). Nature of the data set: Western blotting of EPOR forms in UT7epo cells. The data set is classed as cell-based, human. The following applies: versus rHu-EPO. Put shortly:
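UT7epo cells were cultured in test compound or rHu-EPO at varied, biologically matched doses. For extended time-courses, medium plus ligand was replaced daily. Western blots over the time-course were probed with rabbit monoclonal anti-hEPOR IC-c1.1, with anti-GAPDH as loading control.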

For data set [2] the following is noted: cited from earlier work.
The subject of another data set is EPOR transcript. The data set is described as follows: Quantitative RT-PCR of EPOR transcript levels. The data set is classed as cell-based, human. The following applies: peginesatide vs rHu-EPO; data not shown.
For data set [3], the system named is endogenous cell surface EPOR (UT7epo cells). Nature of the data set: Flow cytometry of endogenous cell surface EPOR in UT7epo cells. The following applies: versus rHu-EPO at matched doses (1.5U/mL vs 2.1 nM, 2.0 U/mL vs 2.8nM); days 4 and 8; antibody EC-c38.5; median and mean fluorescence intensities, clear statistical significance; n=3. The data set is classed as cell-based, human. (In general: A flow cytometer gives signals particle by particle.)

“Also recorded” adds a separate entry of the source.

With peginesatide, the “stability of binding to the EPOR” value in data set [1] (ECD-EPOR-Fc immobilized at 675 RU and 225 RU) is given as “uniquely highly stable binding to the EPOR”. The “EPOR residence time, ratio to that of rHu-EPO” value in data set [1] (estimated, greater than that of rHu-EPO, immobilized ECD-EPOR-Fc) was 17.1 fold. Moreover, the “processing of the EPOR to lower molecular weight forms” value with EPOR (UT7epo cells) (peginesatide as the EPOR ligand) was “observed trends towards apparent lessened processing of the EPOR to lower molecular weight forms”. Also, in the data set with EPOR (UT7epo cells) (time-course, antibody IC-c1.1), the “levels of full-length EPOR-68K receptor forms” value is “elevated levels of full-length EPOR-68K receptor forms” and the “levels of lower molecular weight EPOR-36K form” value is given as “no such increases were observed”. Besides, the allergenic side-effects result in data set [2] (first-time recipients, ref Bennett, et al 2014) is recorded as “can also somehow stimulate allergenic reactivity; also recorded: allergenic side-effects in certain first-time recipients”. The anaphylactic reactions result in data set [2] (ref Bennett, et al 2014) is given as “rare fatal anaphylaxis; also recorded: severe anaphylactic reactions infrequently experienced”. Besides, in the data set on EPOR transcript, the EPOR transcript levels result is reported as “no differential effects”. Also, in data set [3], the “cell surface EPOR levels” value is listed as “notably elevated cell surface EPOR levels”.
Turning to “rHu-TPO: Thrombopoietin (TPO); effective in stimulating megakaryocyte and platelet production”, the TPO-reactive antibody formation result in data set [2] (clinical trials, ref Basser 2002) is on record as “induce TPO- reactive antibody formation”.

The values above are taken from PMC4956517 (Experimental hematology, 2016).
